# ChEMBL document CHEMBL1148039, “New aporphine alkaloids from guatteria foliosa” (1994)
# Activity calls are given as the source filed them. The calls are words filed in the database; no cut-off is given here.
# Key:
# Trypanosoma cruzi = test: Antiprotozoal activity against trypomastigotes form of Trypanosoma cruzi Y at 250 ug/ml after 24 hrs; type: functional
# Outline: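 Bloodstream trypomastigotes taken from blood of T. cruzi-infected mice and incubated with test compound (DMSO solution) for 24 h at 4°. Parasites then counted. Assay done three times.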
# Leishmania amazonensis [1] = test: Antiprotozoal activity against promastigotes form of Leishmania amazonensis H-142 assessed as total lysis of parasites at 100 ug/ml after 24 hrs; type: functional, organism-based
# Outline: (§1)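 Promastigotes of each Leishmania strain exposed to test compound at 100 µg/ml, dissolved in DMSO, for 24 h at 28°. Viability judged by direct inverted-microscope observation and scored against controls: 0 no lysis; + less mobile; ++ modified or immobilized; +++ total lysis. Three independent runs.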
# Leishmania amazonensis [2] = test: Antiprotozoal activity against promastigotes form of Leishmania amazonensis LV79 assessed as total lysis of parasites at 100 ug/ml after 24 hrs; type: functional, organism-based; outline: as §1
# Leishmania donovani [3] = test: Antiprotozoal activity against promastigotes form of Leishmania donovani pp-75 assessed as total lysis of parasites at 100 ug/ml after 24 hrs; type: functional, organism-based; outline: as §1
# Leishmania braziliensis [4] = test: Antiprotozoal activity against promastigotes form of Leishmania braziliensis 2903 assessed as total lysis of parasites at 100 ug/ml after 24 hrs; type: functional, organism-based
# Outline: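 Promastigotes exposed to compound (dissolved in DMSO) at 100 µg/ml for 24 h at 28°. Viability judged by direct observation under an inverted microscope and scored as 0 (no lysis), + (less mobile than controls), ++ (modified or immobilized) or +++ (total lysis). Each assay run three times. Glucantime and pentamidine used as control drugs.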
# Leishmania amazonensis [5] = test: Antiprotozoal activity against promastigotes form of Leishmania amazonensis H-142 assessed as less mobile parasites at 100 ug/ml after 24 hrs; type: functional, organism-based; outline: as §1
# Leishmania amazonensis [6] = test: Antiprotozoal activity against promastigotes form of Leishmania amazonensis LV79 assessed as less mobile parasites at 100 ug/ml after 24 hrs; type: functional, organism-based; outline: as §1
# Leishmania donovani [7] = test: Antiprotozoal activity against promastigotes form of Leishmania donovani pp-75 assessed as less mobile parasites at 100 ug/ml after 24 hrs; type: functional, organism-based; outline: as §1
# Leishmania braziliensis [8] = test: Antiprotozoal activity against promastigotes form of Leishmania braziliensis 2903 assessed as immobilized parasites at 100 ug/ml after 24 hrs; type: functional, organism-based; outline: as §1
# Leishmania donovani [9] = test: Antiprotozoal activity against promastigotes form of Leishmania donovani pp-75 assessed as immobilized parasites at 100 ug/ml after 24 hrs; type: functional, organism-based; outline: as §1
compound,measurement,setting,value
COc1cccc2c1-c1c3c(c(OC)c4ccnc(c14)C2=O)OCO3,Activity,Trypanosoma cruzi,46.6%
COc1c2c3c(c4c1OCO4)-c1ccc(O)cc1C(C)(O)C3=NCC2 (stereo not given),Activity,Trypanosoma cruzi,0%
COc1c(O)c2c3c(c1OC)-c1ccccc1C[C@H]3NCC2,Activity,Trypanosoma cruzi,68.2%
COc1cccc2c1-c1c3c(c(OC)c4c1[C@@H](C2)NCC4)OCO3,Activity,Trypanosoma cruzi,35.7%
COc1c(O)c2c3c(c1OC)-c1ccc(O)cc1C[C@@H]3NCC2,Activity,Trypanosoma cruzi,2.55%
N=C(N)c1ccc(OCCCCCOc2ccc(C(=N)N)cc2)cc1,Activity,Leishmania amazonensis [1],Active
same,Activity,Leishmania amazonensis [2],Active
same,Activity,Leishmania donovani [3],Active
same,Activity,Leishmania braziliensis [4],Active
COc1c(O)cc(CCN(C)C)c2ccc3ccccc3c12 [ARGENTININE],Activity,Leishmania amazonensis [5],Active
same,Activity,Leishmania amazonensis [6],Active
same,Activity,Trypanosoma cruzi,81.3%
same,Activity,Leishmania donovani [7],Active
same,Activity,Leishmania braziliensis [8],Active
COc1cc2c(cc1O)C[C@H]1c3cc(O)c(OC)cc3CCN1C2 [COREXIMINE],Activity,Leishmania amazonensis [5],Active
same,Activity,Leishmania amazonensis [6],Active
same,Activity,Trypanosoma cruzi,0%
same,Activity,Leishmania braziliensis [8],Active
same,Activity,Leishmania donovani [9],Active
COc1c2c3c(c4c1OCO4)-c1c(O)cccc1C[C@H]3NCC2 [ELMERRILLICINE],Activity,Trypanosoma cruzi,0%
CN(C)c1ccc(C(=C2C=CC(=[N+](C)C)C=C2)c2ccc(N(C)C)cc2)cc1.[Cl-] [GENTIAN VIOLET],Activity,Trypanosoma cruzi,100%
COc1c(O)c(OC)c2c3c1CCN=C3C(C)(O)c1cc(O)ccc1-2 (stereo not given) [ISOGUATTOUREGIDINE],Activity,Trypanosoma cruzi,92%
same,Activity,Leishmania amazonensis [1],Active
same,Activity,Leishmania amazonensis [2],Active
same,Activity,Leishmania braziliensis [8],Active
same,Activity,Leishmania donovani [3],Active
MEGLUMINE ANTIMONATE,Activity,Leishmania amazonensis [1],Active
same,Activity,Leishmania amazonensis [2],Active
same,Activity,Leishmania donovani [3],Active
same,Activity,Leishmania braziliensis [4],Active
